Measurements: ChEMBL document CHEMBL4011622, “The Structure-Activity Relationship of a Tetrahydroisoquinoline Class of N-Methyl-d-Aspartate Receptor Modulators that Potentiates GluN2B-Containing N-Methyl-d-Aspartate Receptors” (J Med Chem, 2017)

How the values were obtained:
[1] = target: Glutamate NMDA receptor; Grin1/Grin2b (Rattus norvegicus, UniProt P35439+Q00960); assay: Positive allosteric modulation of recombinant rat GluN1/GluN2B receptor expressed in xenopus laevis oocyte assessed as potentiation of glutamate and glycine-induced current response at holding potential -40mV by two electrode voltage clamp method
Procedure, shortened: (§1)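 Two-electrode voltage clamp at -40 mV, 23°C, pH 7.4 Ba²⁺ recording solution, on Xenopus oocytes expressing rat NMDA receptors. Currents were evoked by 100 µM glutamate plus 30 µM glycine, with compound co-applied (DMSO 0.05–0.5% final). Each compound used at least 4 oocytes from at least 2 frogs.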

[2] = target: T1, Ionotropic glutamate receptor NMDA 1/2D (Rattus norvegicus) (UniProt P35439+Q62645); assay: Positive allosteric modulation of recombinant rat GluN1/GluN2D receptor expressed in xenopus laevis oocyte assessed as potentiation of glutamate and glycine-induced current response at 30 uM at holding potential -40mV by two electrode voltage clamp method relative to control; procedure, shortened: as §1
[3] = target: Ionotropic glutamate receptor NMDA 1/2D (Rattus norvegicus, UniProt P35439+Q62645); assay: Positive allosteric modulation of recombinant rat GluN1/GluN2D receptor expressed in xenopus laevis oocyte assessed as potentiation of glutamate and glycine-induced current response at holding potential -40mV by two electrode voltage clamp method; procedure, shortened: as §1
[4] = target: T2, Glutamate NMDA receptor; Grin1/Grin2c (Rattus norvegicus) (UniProt P35439+Q00961); assay: Positive allosteric modulation of recombinant rat GluN1/GluN2C receptor expressed in xenopus laevis oocyte assessed as potentiation of glutamate and glycine-induced current response at 30 uM at holding potential -40mV by two electrode voltage clamp method relative to control; procedure, shortened: as §1
[5] = target: T3, Glutamate NMDA receptor; Grin1/Grin2b (Rattus norvegicus) (UniProt P35439+Q00960); assay: Positive allosteric modulation of recombinant rat GluN1/GluN2B receptor expressed in xenopus laevis oocyte assessed as potentiation of glutamate and glycine-induced current response at 30 uM at holding potential -40mV by two electrode voltage clamp method relative to control
Procedure, shortened: as §1, with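 “final). […]” for “final).”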

[6] = target: Glutamate NMDA receptor; Grin1/Grin2c (Rattus norvegicus, UniProt P35439+Q00961); assay: Positive allosteric modulation of recombinant rat GluN1/GluN2C receptor expressed in xenopus laevis oocyte assessed as potentiation of glutamate and glycine-induced current response at holding potential -40mV by two electrode voltage clamp method; procedure, shortened: as §1
[7] = target: T2, Glutamate NMDA receptor; Grin1/Grin2c (Rattus norvegicus); assay: Positive allosteric modulation of recombinant rat GluN1/GluN2C receptor expressed in xenopus laevis oocyte assessed as compound concentration required to show two fold increase in glutamate and glycine-induced current response at holding potential -40mV by two electrode voltage clamp method
[8] = target: T3, Glutamate NMDA receptor; Grin1/Grin2b (Rattus norvegicus); assay: Positive allosteric modulation of recombinant rat GluN1/GluN2B receptor expressed in xenopus laevis oocyte assessed as compound concentration required to show two fold increase in glutamate and glycine-induced current response at holding potential -40mV by two electrode voltage clamp method
[9] = target: T1, Ionotropic glutamate receptor NMDA 1/2D (Rattus norvegicus); assay: Positive allosteric modulation of recombinant rat GluN1/GluN2D receptor expressed in xenopus laevis oocyte assessed as compound concentration required to show two fold increase in glutamate and glycine-induced current response at holding potential -40mV by two electrode voltage clamp method
[10] = target: T3, Glutamate NMDA receptor; Grin1/Grin2b (Rattus norvegicus); assay: Positive allosteric modulation of recombinant rat GluN1/GluN2B receptor expressed in xenopus laevis oocyte assessed as potentiation of glutamate-induced current response at 30 uM at holding potential -40mV by two electrode voltage clamp method

Compound	EC50 [1] [nM]	Activity [2] [%]	Emax [2] [%]	EC50 [3] [nM]	Activity [4] [%]	Emax [4] [%]	Activity [5] [%]	Emax [5] [%]	EC50 [6] [nM]	CD [7] [µM]	CD [8] [µM]	CD [9] [µM]	Activity [10] [%]
CCOc1ccc(OCC2c3ccc(OCC(C)C)cc3CCN2C(=O)c2cccc(F)c2)cc1 (stereo unspecified)	2500	351	364	3400	309	325	332	342	3100	–	–	–	–
CCOc1ccc(OCC2c3ccc(OC(C)C)cc3CCN2C(=S)c2cccc(C(F)(F)F)c2)cc1 (stereo unspecified)	720	–	128	450	–	141	–	190	350	–	–	–	–
CCOc1ccc(OCC2c3ccc(OC(C)C)cc3CCN2C(=S)c2cccc(Cl)c2)cc1 (stereo unspecified)	400	–	192	1600	–	278	–	172	5000	7.6	–	–	–
COc1ccc(OCC2c3ccc(OC(C)C)cc3CCN2C(=O)c2cccc([N+](=O)[O-])c2)cc1 (stereo unspecified)	5300	335	351	3400	337	358	198	203	2800	–	–	–	–
CCOc1ccc2c(c1)CCN(C(=O)c1cccc(Cl)c1)C2COc1ccc(OC)cc1 (stereo unspecified)	7800	329	344	3000	285	294	158	167	2400	–	–	–	–
CC(C)Oc1ccc2c(c1)CCN(C(=O)c1cccc(Cl)c1)C2COc1ccc(OC(F)(F)F)cc1 (stereo unspecified)	1400	150	152	1700	189	192	130	130	1500	–	–	–	–
CCOc1ccc(OCC2c3ccc(OC(C)C)cc3CCN2C(=O)c2ccc(F)c(F)c2)cc1 (stereo unspecified)	3700	133	137	2900	145	150	172	173	1800	–	–	–	–
COc1ccc(OCC2c3ccc(N4CCCCC4)cc3CCN2C(=O)c2cccc(Cl)c2)cc1 (stereo unspecified)	4900	418	464	4000	289	313	213	221	2300	–	–	–	–
CCOc1ccc(OCC2c3ccc(OCC(C)C)cc3CCN2C(=O)c2cccc(Cl)c2)cc1 (stereo unspecified)	1000	342	351	1500	238	242	294	293	1000	–	–	–	–
CCOc1ccc(OCC2c3ccc(OC(C)C)cc3CCN2C(=S)c2cccc(Br)c2)cc1 (stereo unspecified)	340	–	135	280	–	166	–	174	940	–	–	–	–
COc1ccc(OC[C@@H]2c3ccc(OC(C)C)cc3CCN2C(=O)c2cccc(Cl)c2)cc1	–	–	267	3800	–	277	–	276	–	3.5	3.5	4.4	–
CCOc1ccc(OCC2c3ccc(OC(C)C)cc3CCN2C(=S)c2ccc(F)c(Cl)c2)cc1 (stereo unspecified)	840	–	128	440	–	159	–	222	350	–	17	–	–
COc1ccc(OC[C@H]2c3ccc(OC(C)C)cc3CCN2C(=O)c2cccc(Cl)c2)cc1	–	–	297	–	–	252	–	–	–	1.3	–	1	101
